Experimental findings from PMC3567311 (ACS chemical biology, 2012) are described below.

What is called Ki is the dissociation constant of the complex between target and ligand, obtained from inhibition or displacement. A higher Ki goes with lower affinity. The EC50 is the midpoint of the concentration-response curve. A lower EC50 goes with an effect from little substance.

Read-outs that look alike come from different tables or passages of the source.

In test [1] the target is T1, Kvβ2 (Rattus norvegicus, UniProt P62483, W272A).
T1 sequence (P62483 36-361 W272A): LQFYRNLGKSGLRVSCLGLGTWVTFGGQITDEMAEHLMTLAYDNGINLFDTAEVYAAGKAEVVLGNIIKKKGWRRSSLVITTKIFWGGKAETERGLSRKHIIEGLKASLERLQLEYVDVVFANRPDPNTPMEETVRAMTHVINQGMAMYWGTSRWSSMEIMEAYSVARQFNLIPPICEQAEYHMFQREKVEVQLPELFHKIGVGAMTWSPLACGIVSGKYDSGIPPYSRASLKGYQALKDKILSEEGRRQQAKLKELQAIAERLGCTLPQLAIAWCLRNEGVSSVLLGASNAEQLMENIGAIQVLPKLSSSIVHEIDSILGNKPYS
It is filed as binding.

The target in test [2] is T2, Kvβ1 (Rattus norvegicus, UniProt P63144, C7A). Put plainly: inside-out patch clamp dose-response. It is filed as cell-based. A digest of the protocol: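 Inside-out patches from Xenopus oocytes injected with mixed mRNAs of rat Kv1.1 and rat Kvβ1 (Cys7→Ala), or with a Kvβ1-Kv1.1 fused chimera. Currents elicited by stepping from −80 mV to +60 mV for 400 ms. Test compound was dissolved in DMSO, diluted into internal buffer (final 1% DMSO) and perfused at several concentrations. ΔIss = rise in steady-state current as a fraction of initial inactivating current. EC50 taken from the dose-response curve.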
T2 sequence (P63144 whole entry C7A, the tested form may be a part): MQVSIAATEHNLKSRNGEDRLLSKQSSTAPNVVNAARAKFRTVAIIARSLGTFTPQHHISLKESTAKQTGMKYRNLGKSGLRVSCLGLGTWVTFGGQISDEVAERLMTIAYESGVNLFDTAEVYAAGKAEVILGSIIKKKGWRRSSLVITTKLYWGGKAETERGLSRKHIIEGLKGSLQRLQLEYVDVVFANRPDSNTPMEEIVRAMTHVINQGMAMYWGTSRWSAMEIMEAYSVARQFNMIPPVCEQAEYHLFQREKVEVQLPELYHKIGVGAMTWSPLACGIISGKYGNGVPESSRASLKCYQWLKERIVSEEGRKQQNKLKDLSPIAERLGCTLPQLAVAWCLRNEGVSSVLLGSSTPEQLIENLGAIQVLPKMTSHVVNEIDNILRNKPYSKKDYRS
T2 sequence (P10499 whole entry partner, the tested form may be a part): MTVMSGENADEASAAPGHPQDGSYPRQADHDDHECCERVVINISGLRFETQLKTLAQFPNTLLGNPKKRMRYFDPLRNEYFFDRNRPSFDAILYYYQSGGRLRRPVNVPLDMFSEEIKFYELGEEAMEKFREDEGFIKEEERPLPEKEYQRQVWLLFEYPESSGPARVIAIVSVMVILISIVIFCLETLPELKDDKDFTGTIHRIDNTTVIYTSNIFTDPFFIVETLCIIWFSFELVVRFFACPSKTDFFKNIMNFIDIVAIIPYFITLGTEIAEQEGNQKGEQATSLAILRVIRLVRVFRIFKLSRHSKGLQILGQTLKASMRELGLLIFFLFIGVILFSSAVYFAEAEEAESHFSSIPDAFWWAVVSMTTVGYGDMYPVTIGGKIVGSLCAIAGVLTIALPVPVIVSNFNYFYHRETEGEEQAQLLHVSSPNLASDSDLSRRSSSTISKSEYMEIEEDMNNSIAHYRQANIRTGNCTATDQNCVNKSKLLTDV

Test [3] concerns the target T1, Kvβ2. Put plainly: scintillation proximity assay, competition with 3H-cortisone. The note with it: read-out: % reduction of cortisone binding at 250 μM. On the technique in general: SPA uses beads or plates that emit light when radiolabelled molecules are held near them.
The target of test [4] is T2, Kvβ1. Put plainly: inside-out patch clamp dose-response. It counts as cell-based. The source holds these as a separate data set.
Test [5] concerns the target T1, Kvβ2. In words: scintillation proximity assay, competition with 3H-cortisone. The note with it: read-out: % reduction of cortisone binding at 250 μM. The source holds these as a separate data set.

The compound `C[C@]12CCC(=O)C=C1CC[C@@H]1[C@@H]2C(=O)C[C@@]2(C)[C@H]1CC[C@]2(O)C(=O)CO` [cortisone] returned a Ki on Kvβ2 [1] of 30 ± 10 µM. In addition, the midpoint of the response on Kvβ1 [2], the EC50, lay at 46 µM.
In the case of `CCC(=O)O[C@]1(C(=O)SCF)[C@H](C)C[C@H]2[C@@H]3C[C@H](F)C4=CC(=O)C=C[C@]4(C)[C@@]3(F)[C@@H](O)C[C@@]21C` [fluticasone propionate], on Kvβ2 [3], the inhibition at 250 µM was determined as 98 ± 0.1%. The EC50 at Kvβ1 [4] amounted to 0.037 ± 0.0011 µM.
`CC(=O)OCC(=O)[C@@]1(O)CC[C@H]2[C@@H]3CCC4=CC(=O)CC[C@]4(C)[C@H]3C(=O)C[C@@]21C` [cortisone 21-acetate] displayed an EC50 on Kvβ1 [4] of 9 ± 1.1 µM. The inhibition at 250 µM on Kvβ2 [5] was determined as 95 ± 0.2%.
